Laboratory results from paper PMC3328401 (Journal of Medicinal Chemistry, 2012).

Key:
OVCAR-3 cells [1] = test: Concentration-dependent uptake; format: cell-based, human; conditions: OVCAR-3, 3 h exposure, estimated
[2] = Chemical hydrolysis of cycloSal phosphate triesters in phosphate buffer; format: physicochemical; conditions: phosphate buffer 50 mM, pH 7.3, 37°C, ~15% acetonitrile
LS 174T cells [3] = test: Concentration-dependent uptake; format: cell-based, human; conditions: 3 h exposure, estimated
[4] = system: U-87 MG glioblastoma cells; test: Clonogenic survival; format: cell-based, human; conditions: U-87, after eight weeks in culture
OVCAR-3 cells [5] = test: Subcellular distribution of 125I-labeled reagents; format: cell-based, human; conditions: for ^125I in cytoplasm, 24 hours / ^125I in nucleus, 24 hours: 1 h incubation then 24 h in fresh nonradioactive medium; for ^125I in cytoplasm, 1 hour / ^125I in nucleus, 1 hour: 1 h incubation, 55.5 kBq/mL
Method in brief: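 OVCAR-3 cells were kept in RPMI-1640 with insulin, 2 mM L-glutamine and 20% FBS and expanded as intraperitoneal xenografts in athymic nude mice. Cells in six T150 flasks attached overnight, then were exposed 1 h to ¹²⁵I compound (55.5 kBq/mL). Three flasks were processed immediately and three after 24 h in fresh medium. Cells were trypsinized, counted, fractionated into nuclear/cytoplasmic compartments and gamma-counted.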

[6] = Lipophilicity, shake-tube method n-octanol/phosphate buffered saline; format: physicochemical; conditions: n-octanol / phosphate buffered saline 10 mM, pH 6.8
LS 174T cells [7] = test: Uptake kinetics; format: cell-based, human
OVCAR-3 cells [8] = test: Uptake kinetics; format: cell-based, human
Method in brief: (§1)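 Cells were plated at 2×10⁵/well in 6-well plates in 3 mL growth medium: OVCAR-3 in RPMI-1640 with 20% FBS, LS 174T in EMEM with 10% FBS. After 24 h, radiolabeled compound (~13.6–46.9 kBq/mL) was added at staggered times, up to 360 min, in triplicate. Medium was gamma-counted for radioactive concentration. Cells were washed twice with ice-cold PBS, trypsinized and gamma-counted for cell-associated activity.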

U-87 MG cells = test: Subcellular distribution and DNA retention of 125I; format: cell-based, human
Method in brief: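 U-87 MG cells (~1×10⁶ per T75, EMEM with 10% FBS) were grown 24 h, then given radiolabeled compound for 1 h. They were processed immediately or after 24 h in fresh nonradioactive medium. Pellets (1,000 rpm, 4°C, 15 min) were fractionated with nuclear/cytoplasmic extraction reagents into cytoplasm, soluble nuclear and DNA fractions, which were gamma-counted. DNA-bound ¹²⁵I was also measured after genomic-tip DNA isolation. Longer exposures of 40–144 h were also run.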

[9] = system: LS 174T colorectal adenocarcinoma cells; test: Clonogenic survival and cell-retained 125I; format: cell-based, human; conditions: 4 h, 185 kBq/mL
Method in brief: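 LS 174T cells (2×10⁶ per T75) attached ~18 h, then exposed 4 h at 37°C to radiolabeled compound (185 kBq) or to nonradioactive medium for controls. Cells were washed, trypsinized and counted for viability. 1 mL of a 1×10⁶ cells/mL suspension was gamma-counted for cell-associated ¹²⁵I. Cells were plated in duplicate T25 flasks at 1,000, 500 and 100 cells/flask. Methanol-fixed colonies were scored after three weeks. Surviving fraction is treated/control colonies.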

[10] = system: LS 174T and OVCAR-3 cancer cell lines; test: Uptake kinetics, cell-associated activity after 3 h; format: cell-based, human; conditions: after 3 h incubation
Method in brief: as §1

human BChE = human BChE (Homo sapiens, UniProt P06276); test: Gel electrophoresis/autoradiography of radioactive compounds with BChE; format: binding; conditions: BChE 0.02 U or increasing activities, 30 min
Method in brief: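 Radioactive compounds with human BChE were run on native and nonreducing SDS-PAGE gels at constant 150 V or 190 V for 1 h. Gels were exposed to autoradiography film at −80°C for 1–48 h, depending on applied radioactivity. Native gels were stained for BChE activity with 1 mM butyrylthiocholine iodide as substrate (Karnovsky–Roots method).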

[11] = Solubility in aqueous media; conditions: aqueous media / water
[12] = intravenously administered; cited from earlier work
[13] = after intratumor injections; cited from earlier work

human BChE, sequence (P06276 29-602): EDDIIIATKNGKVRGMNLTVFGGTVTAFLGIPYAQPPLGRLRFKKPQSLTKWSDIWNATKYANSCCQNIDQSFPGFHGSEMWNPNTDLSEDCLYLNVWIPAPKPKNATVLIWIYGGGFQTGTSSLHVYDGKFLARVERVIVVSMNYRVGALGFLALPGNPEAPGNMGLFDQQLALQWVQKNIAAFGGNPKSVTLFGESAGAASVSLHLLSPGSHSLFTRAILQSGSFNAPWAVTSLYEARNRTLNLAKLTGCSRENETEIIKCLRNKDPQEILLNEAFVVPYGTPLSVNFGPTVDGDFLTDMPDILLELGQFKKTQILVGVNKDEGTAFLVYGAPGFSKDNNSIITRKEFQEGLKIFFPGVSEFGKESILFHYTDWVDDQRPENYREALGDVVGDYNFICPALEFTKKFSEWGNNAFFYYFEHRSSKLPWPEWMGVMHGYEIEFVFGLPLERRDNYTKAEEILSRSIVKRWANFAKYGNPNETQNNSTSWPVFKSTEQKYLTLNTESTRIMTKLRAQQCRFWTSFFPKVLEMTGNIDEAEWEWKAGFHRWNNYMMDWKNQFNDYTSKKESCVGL

In the case of O=c1[nH]c(=O)n([C@H]2C[C@H](O)[C@@H](COP3(=O)OCc4ccccc4O3)O2)cc1[125I] (stereo partly shown) [6b-fast, 5-[^125I]-Iodo-5′-O-cycloSaligenyl-2′-deoxyuridine Monophosphate], the Bmax (OVCAR-3 cells [1]) is reported as ~ 7,400 molecules/cell, the “k (rate of hydrolysis)” value [2] is reported as 0.00225 min⁻¹ and the Bmax (LS 174T cells [3]) is reported as ~ 1,300 molecules/cell. The “colony formation” value [4] was “failed to produce any colonies”.

For O=c1[nH]c(=O)n([C@H]2C[C@H](O)[C@@H](COP3(=O)OCc4ccccc4O3)O2)cc1[125I] (stereo partly shown) [6b-slow, 5-[^125I]-Iodo-5′-O-cycloSaligenyl-2′-deoxyuridine Monophosphate], the “^125I in cytoplasm, 24 hours” value (OVCAR-3 cells [5]) was 6.0 (0.7) cpm/10^3 cells (std dev), the “^125I in nucleus, 24 hours” value (OVCAR-3 cells [5]) was 31.3 (6.0) cpm/10^3 cells (std dev) and the “^125I in cytoplasm, 1 hour” value (OVCAR-3 cells [5]) was 14.8 (6.8) cpm/10^3 cells (std dev). For the same compound, the “^125I in nucleus, 1 hour” value (OVCAR-3 cells [5]) was 4.9 (2.5) cpm/10^3 cells (std dev), the Bmax (OVCAR-3 cells [1]) was > 50,000 molecules/cell and the “k (rate of hydrolysis)” value [2] was 0.00152 min⁻¹. The Bmax (LS 174T cells [3]) was ~ 6,800 molecules/cell, the “Log P” value [6] was 0.66 (± 0.03) and the “uptake ratio of slow to fast diastereomer” value (LS 174T cells [7]; after 90 min) was ~ 1.7. The “uptake rate, slow relative to fast diastereomer” value (LS 174T cells [7]; up to 90 min) was 4.6 ×, the “uptake ratio of slow to fast diastereomer” value (OVCAR-3 cells [8]; OVCAR-3, after 90 min) was ~ 1.7 and the “uptake rate, slow relative to fast diastereomer” value (OVCAR-3 cells [8]; OVCAR-3, up to 90 min) was 6.5 ×. For the same compound, the “colony formation” value [4] was “failed to produce any colonies” and the “125I accumulated in DNA” value (U-87 MG cells; U-87, 40-h incubation, 19.6 kBq/mL, genomic tips method) was 1.18 (0.11) mBq ^125I/cell.

In the case of Cc1cccc2c1OP(=O)(OC[C@H]1O[C@@H](n3cc([125I])c(=O)[nH]c3=O)C[C@@H]1O)OC2 (stereo partly shown) [7b-fast, 5-[^125I]-Iodo-5′-O-cyclo(3-methylSaligenyl)-2′-deoxyuridine Monophosphate], the “125I retained per cell” value [9] is reported as 0.196 (0.06) mBq ^125I/cell and the “k (rate of hydrolysis)” value [2] is reported as 0.000544 min⁻¹.

For Cc1cccc2c1OP(=O)(OC[C@H]1O[C@@H](n3cc([125I])c(=O)[nH]c3=O)C[C@@H]1O)OC2 (stereo partly shown) [7b-slow, 5-[^125I]-Iodo-5′-O-cyclo(3-methylSaligenyl)-2′-deoxyuridine Monophosphate], the “125I retained per cell” value [9] was 0.566 (0.333) mBq ^125I/cell, the surviving fraction [9] was 0.63 (0.22) mBq and the “^125I in cytoplasm, 24 hours” value (OVCAR-3 cells [5]) was 1.8 (0.6) cpm/10^3 cells (std dev). For the same compound, the “^125I in nucleus, 24 hours” value (OVCAR-3 cells [5]) was 29.3 (7.0) cpm/10^3 cells (std dev), the “^125I in cytoplasm, 1 hour” value (OVCAR-3 cells [5]) was 13.0 (1.3) cpm/10^3 cells (std dev) and the “^125I in nucleus, 1 hour” value (OVCAR-3 cells [5]) was 5.4 (0.4) cpm/10^3 cells (std dev). For the same compound, the “k (rate of hydrolysis)” value [2] was 0.000463 min⁻¹, the “ratio of slow to fast uptake” value (LS 174T cells [7]; after 6 h) was 3.0 and the “cell-associated radioactivity, OVCAR-3 compared to LS 174T” value (OVCAR-3 cells [8]) was 1.7 ×. For the same compound, the “ratio of slow to fast uptake” value (OVCAR-3 cells [8]; OVCAR-3, after 6 h) was 3.5.

With CC(C)(C)c1cc(C(C)(C)C)c2c(c1F)COP(=O)(OC[C@H]1O[C@@H](n3cc([125I])c(=O)[nH]c3=O)C[C@@H]1O)O2 (stereo partly shown) [8b-fast, 5-[^125I]-Iodo-5′-O-[cyclo-3,5-di-(tert-butyl)-6-fluoroSaligenyl]-2′-deoxyuridine Monophosphate] the “cell associated activity relative to the corresponding 6b diastereomer” value [10] was over 110 × and the “cell associated activity relative to the corresponding 7b diastereomer” value [10] was over 20 ×.

With CC(C)(C)c1cc(C(C)(C)C)c2c(c1F)COP(=O)(OC[C@H]1O[C@@H](n3cc([125I])c(=O)[nH]c3=O)C[C@@H]1O)O2 (stereo partly shown) [8b-slow, 5-[^125I]-Iodo-5′-O-[cyclo-3,5-di-(tert-butyl)-6-fluoroSaligenyl]-2′-deoxyuridine Monophosphate] the “^125I in cytoplasm, 24 hours” value (OVCAR-3 cells [5]) was 2.8 (0.7) cpm/10^3 cells (std dev), the “^125I in nucleus, 24 hours” value (OVCAR-3 cells [5]) was 91.6 (5.7) cpm/10^3 cells (std dev) and the “^125I in cytoplasm, 1 hour” value (OVCAR-3 cells [5]) was 87.3 (7.5) cpm/10^3 cells (std dev). The “^125I in nucleus, 1 hour” value (OVCAR-3 cells [5]) was 7.8 (0.6) cpm/10^3 cells (std dev), the “binding to BChE on gel autoradiograph” value (human BChE) was “BChE activity-dependent binding” and the “cell associated activity relative to the corresponding 6b diastereomer” value [10] was ~ 180 ×. For the same compound, the “cell associated activity relative to the corresponding 7b diastereomer” value [10] was 35 ×.

For CC(C)(C)c1cc(C(C)(C)C)c2c(c1F)COP(=O)(OC[C@H]1O[C@@H](n3cc(I)c(=O)[nH]c3=O)C[C@@H]1F)O2 (stereo partly shown) [24-slow, 5-Iodo-5′-O-[cyclo-3,5-Di-(tert-butyl)-6-fluoroSaligenyl]-3′-fluoro-2′,3′-dideoxyuridine Monophosphate], the “k (rate of hydrolysis)” value [2] was 0.000222 min⁻¹.

In the case of CC(C)(C)c1cc(C(C)(C)C)c2c(c1F)COP(=O)(OC[C@H]1O[C@@H](n3cc([125I])c(=O)[nH]c3=O)C[C@@H]1F)O2 (stereo partly shown) [24b, 5-[^125I]-Iodo-5′-O-[cyclo-3,5-Di-(tert-butyl)-6-fluoroSaligenyl]-3′-fluoro-2′,3′-dideoxyuridine], the “solubility” value [11] is reported as “low solubility”.

With CC(C)(C)c1cc(C(C)(C)C)c2c(c1F)COP(=O)(OC[C@H]1O[C@@H](n3cc([125I])c(=O)[nH]c3=O)C[C@@H]1F)O2 (stereo partly shown) [24b-fast, 5-[^125I]-Iodo-5′-O-[cyclo-3,5-Di-(tert-butyl)-6-fluoroSaligenyl]-3′-fluoro-2′,3′-dideoxyuridine] the “k (rate of hydrolysis)” value [2] was 0.000301 min⁻¹.

In the case of CC(C)(C)c1cc(C(C)(C)C)c2c(c1F)COP(=O)(OC[C@H]1O[C@@H](n3cc([125I])c(=O)[nH]c3=O)C[C@@H]1F)O2 (stereo partly shown) [24b-slow, 5-[^125I]-Iodo-5′-O-[cyclo-3,5-Di-(tert-butyl)-6-fluoroSaligenyl]-3′-fluoro-2′,3′-dideoxyuridine], the “binding to BChE on gel autoradiograph” value (human BChE) is reported as “BChE activity-dependent binding”, the “k (rate of hydrolysis)” value [2] is reported as 0.000224 min⁻¹ and the “uptake and retention lower in the cytoplasm, nucleus and DNA” value (U-87 MG cells; U-87 MG, 1 h treatment) is reported as ~ 20 ×. The “presence in intracellular compartments at 24 h” value (U-87 MG cells; U-87 MG, 24 h in fresh medium) was “practically undetectable”.

For O=c1[nH]c(=O)n([C@H]2C[C@H](O)[C@@H](CO)O2)cc1[125I] [^125IUdR, 5-[^125I]Iodo-2′-deoxyuridine], the “time to destruction in circulation” value [12] is listed as “within a few min”, the “injected ^125IUdR associated with one gram of tumor” value [13] is listed as ~ 0.02% and the “tumor uptake, range” value [13] is listed as 0.001–0.06 % ID/g.

In the case of CC(C)(C)c1cc(C(C)(C)C)c2c(c1F)COP(=O)(OC[C@H]1O[C@@H](n3cc(I)c(=O)[nH]c3=O)C[C@@H]1O)O2 (stereo partly shown) [compound 8, 5-Iodo-5′-O-[cyclo-3,5-di-(tert-butyl)-6-fluoroSaligenyl]-2′-deoxyuridine Monophosphate], the “solubility” value [11] is reported as “lower water solubility”.

With CC(C)(C)c1cc(C(C)(C)C)c2c(c1F)COP(=O)(O[C@H]1C[C@H](n3cc(I)c(=O)[nH]c3=O)O[C@@H]1CO)O2 (stereo partly shown) [compound 14, 5-Iodo-3′-O-[cyclo-3,5-di-(tert-butyl)-6-fluoroSaligenyl]-2′-deoxyuridine Monophosphate] the “solubility” value [11] was “lower water solubility”.

For CC(C)(C)c1cc(C(C)(C)C)c2c(c1F)COP(=O)(OC[C@H]1O[C@@H](n3cc(I)c(=O)[nH]c3=O)C[C@@H]1F)O2 (stereo partly shown) [compound 24, 5-Iodo-5′-O-[cyclo-3,5-Di-(tert-butyl)-6-fluoroSaligenyl]-3′-fluoro-2′,3′-dideoxyuridine Monophosphate], the “solubility” value [11] was “lower water solubility”.
